{"source": "ChEMBL document CHEMBL1151422", "about": "“Effect of antimicrobial compounds on Balamuthia mandrillaris encystment and human brain microvascular endothelial cell cytopathogenicity” (Antimicrob Agents Chemother, 2007)", "key": {"Balamuthia mandrillaris [1]": {"test_system": "Balamuthia mandrillaris", "assay": "Antimicrobial activity against Balamuthia mandrillaris ATCC 50209 infected in HBMEC assessed as inhibition of encystment at 200 uM after 7 days", "format": "functional", "conditions": "ATCC 50209, 168 h", "method_in_brief": "(§1)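 Trophozoites (>95%) held at 2 × 10^5/ml in RPMI 1640 with drug at 37°C for 48 h. SDS (0.5% final) lyses the remaining trophozoites, and a hemocytometer count is taken before and after SDS. % encystment = post-SDS/pre-SDS × 100, and percent inhibition is calculated from it; mean ± SE. For viability, cysts made before SDS were placed on HBMEC monolayers for up to 7 days and watched for trophozoite emergence.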"}, "Balamuthia mandrillaris [2]": {"test_system": "Balamuthia mandrillaris", "assay": "Antimicrobial activity against Balamuthia mandrillaris ATCC 50209 infected in HBMEC assessed as inhibition of encystment at 500 uM after 7 days", "format": "functional", "conditions": "ATCC 50209, 168 h", "method_in_brief": "as §1"}, "Balamuthia mandrillaris [3]": {"test_system": "Balamuthia mandrillaris", "assay": "Antimicrobial activity against Balamuthia mandrillaris ATCC 50209 infected in HBMEC assessed as inhibition of amoeba-induced cytopathogenicity at 200 uM after 24 hrs by LDH release assay", "format": "functional", "conditions": "ATCC 50209, 24 h", "method_in_brief": "(§2)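 B. mandrillaris ATCC 50209 (grown on host-cell feeder layers) pretreated with drug for 45 min in serum-free medium, then added at 10^5 amoebae/well, with inhibitor still present, to primary HBMEC monolayers (RPMI 1640, 10% FBS, 10% NuSerum). Incubation at 37°C, 5% CO2, up to 24 h. Cytotoxicity read as LDH release into supernatant. Percent inhibition is relative to amoebae alone; mean ± SE.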"}, "Balamuthia mandrillaris [4]": {"test_system": "Balamuthia mandrillaris", "assay": "Antimicrobial activity against Balamuthia mandrillaris ATCC 50209 infected in HBMEC assessed as inhibition of encystment at 100 uM after 7 days", "format": "functional", "conditions": "ATCC 50209, 168 h", "method_in_brief": "as §1"}, "Balamuthia mandrillaris [5]": {"test_system": "Balamuthia mandrillaris", "assay": "Antimicrobial activity against Balamuthia mandrillaris ATCC 50209 infected in HBMEC assessed as inhibition of amoeba-induced cytopathogenicity at 100 uM after 24 hrs by LDH release assay", "format": "functional", "conditions": "ATCC 50209, 24 h", "method_in_brief": "as §2"}, "Balamuthia mandrillaris [6]": {"test_system": "Balamuthia mandrillaris", "assay": "Antimicrobial activity against Balamuthia mandrillaris ATCC 50209 infected in HBMEC assessed as inhibition of amoeba-induced cytopathogenicity at 5 ug/mL after 24 hrs by LDH release assay", "format": "functional", "conditions": "ATCC 50209, 24 h", "method_in_brief": "as §2"}, "Balamuthia mandrillaris [7]": {"test_system": "Balamuthia mandrillaris", "assay": "Antimicrobial activity against Balamuthia mandrillaris ATCC 50209 infected in HBMEC assessed as inhibition of encystment at 5 ug/mL after 7 days", "format": "functional", "conditions": "ATCC 50209, 168 h", "method_in_brief": "as §1"}, "Balamuthia mandrillaris [8]": {"test_system": "Balamuthia mandrillaris", "assay": "Antimicrobial activity against Balamuthia mandrillaris ATCC 50209 infected in HBMEC assessed as inhibition of amoeba-induced cytopathogenicity at 10 ug/mL after 24 hrs by LDH release assay", "format": "functional", "conditions": "ATCC 50209, 24 h", "method_in_brief": "as §2"}, "Balamuthia mandrillaris [9]": {"test_system": "Balamuthia mandrillaris", "assay": "Antimicrobial activity against Balamuthia mandrillaris ATCC 50209 infected in HBMEC assessed as inhibition of encystment at 10 ug/mL after 7 days", "format": "functional", "conditions": "ATCC 50209, 168 h", "method_in_brief": "as §1"}, "[10]": {"assay": "Cytotoxicity against HBMEC assessed as LDH release at 10 ug/mL", "conditions": "human"}, "Balamuthia mandrillaris [11]": {"test_system": "Balamuthia mandrillaris", "assay": "Antimicrobial activity against Balamuthia mandrillaris ATCC 50209 infected in HBMEC assessed as inhibition of amoeba-induced cytopathogenicity at 10 uM after 24 hrs by LDH release assay", "format": "functional", "conditions": "ATCC 50209, 24 h", "method_in_brief": "as §2"}, "Balamuthia mandrillaris [12]": {"test_system": "Balamuthia mandrillaris", "assay": "Antimicrobial activity against Balamuthia mandrillaris ATCC 50209 infected in HBMEC assessed as inhibition of encystment at 50 uM after 7 days", "format": "functional", "conditions": "ATCC 50209, 168 h", "method_in_brief": "as §1"}, "Balamuthia mandrillaris [13]": {"test_system": "Balamuthia mandrillaris", "assay": "Antimicrobial activity against Balamuthia mandrillaris ATCC 50209 infected in HBMEC assessed as inhibition of amoeba-induced cytopathogenicity at 50 uM after 24 hrs by LDH release assay", "format": "functional", "conditions": "ATCC 50209, 24 h", "method_in_brief": "as §2"}, "Balamuthia mandrillaris [14]": {"test_system": "Balamuthia mandrillaris", "assay": "Antimicrobial activity against Balamuthia mandrillaris ATCC 50209 infected in HBMEC assessed as inhibition of encystment at 10 uM […]", "format": "functional", "method_in_brief": "as §1"}}}
{"smiles": "C[C@@H]1C[C@@H]([C@H](O)CC2CC(=O)NC(=O)C2)C(=O)[C@@H](C)C1", "note": "[CYCLOHEXIMIDE]", "values": [{"measurement": "inhibition at 200 µM", "setting": "Balamuthia mandrillaris [1]", "result": 95, "unit": "%"}, {"measurement": "inhibition at 500 µM", "setting": "Balamuthia mandrillaris [2]", "result": 98.4, "unit": "%"}, {"measurement": "inhibition at 200 µM", "setting": "Balamuthia mandrillaris [3]", "result": 0, "unit": "%"}, {"measurement": "inhibition at 100 µM", "setting": "Balamuthia mandrillaris [4]", "result": 94, "unit": "%"}, {"measurement": "inhibition at 100 µM", "setting": "Balamuthia mandrillaris [5]", "result": 44, "unit": "%"}]}
{"smiles": "CCC[C@@H]1C[C@@H](C(=O)N[C@@H]([C@H]2O[C@H](SC)[C@H](O)[C@@H](O)[C@H]2O)[C@H](C)Cl)N(C)C1", "note": "[CLINDAMYCIN]", "values": [{"measurement": "inhibition at 5 µg/mL", "setting": "Balamuthia mandrillaris [6]", "result": 16, "unit": "%"}, {"measurement": "inhibition at 5 µg/mL", "setting": "Balamuthia mandrillaris [7]", "result": 4, "unit": "%"}, {"measurement": "inhibition at 10 µg/mL", "setting": "Balamuthia mandrillaris [8]", "result": 10, "unit": "%"}, {"measurement": "inhibition at 10 µg/mL", "setting": "Balamuthia mandrillaris [9]", "result": 0, "unit": "%"}]}
{"smiles": "C[C@@H]1CC[C@H]2[C@@H](C)C(=O)O[C@@H]3O[C@@]4(C)CC[C@@H]1[C@]32OO4", "note": "[ARTEMISININ]", "values": [{"measurement": "inhibition at 5 µg/mL", "setting": "Balamuthia mandrillaris [6]", "result": 34, "unit": "%"}, {"measurement": "inhibition at 5 µg/mL", "setting": "Balamuthia mandrillaris [7]", "result": 37, "unit": "%"}, {"measurement": "inhibition at 10 µg/mL", "setting": "Balamuthia mandrillaris [8]", "result": 45, "unit": "%"}, {"measurement": "inhibition at 10 µg/mL", "setting": "Balamuthia mandrillaris [9]", "result": 52, "unit": "%"}]}
{"smiles": "CC(=O)N1CCN(c2ccc(OCC3COC(Cn4ccnc4)(c4ccc(Cl)cc4Cl)O3)cc2)CC1", "note": "(configuration not stated) [KETOCONAZOLE]", "values": [{"measurement": "Activity", "setting": "[10]", "result": "< 5", "unit": "%"}, {"measurement": "inhibition at 5 µg/mL", "setting": "Balamuthia mandrillaris [6]", "result": 14, "unit": "%"}, {"measurement": "inhibition at 5 µg/mL", "setting": "Balamuthia mandrillaris [7]", "result": 0, "unit": "%"}, {"measurement": "inhibition at 10 µg/mL", "setting": "Balamuthia mandrillaris [8]", "result": 88.5, "unit": "%"}, {"measurement": "inhibition at 10 µg/mL", "setting": "Balamuthia mandrillaris [9]", "result": 0, "unit": "%"}]}
{"smiles": "C=C1[C@@H](C)[C@H]2[C@H](Cc3ccccc3)NC(=O)[C@]23[C@H](OC(C)=O)/C=C/[C@@](C)(O)C(=O)[C@@H](C)C/C=C/[C@H]3[C@@H]1O", "note": "[CYTOCHALASIN D]", "values": [{"measurement": "inhibition at 100 µM", "setting": "Balamuthia mandrillaris [4]", "result": 76, "unit": "%"}, {"measurement": "inhibition at 10 µM", "setting": "Balamuthia mandrillaris [11]", "result": 13, "unit": "%"}, {"measurement": "inhibition at 50 µM", "setting": "Balamuthia mandrillaris [12]", "result": 64, "unit": "%"}, {"measurement": "inhibition at 50 µM", "setting": "Balamuthia mandrillaris [13]", "result": 42, "unit": "%"}, {"measurement": "inhibition at 10 µM", "setting": "Balamuthia mandrillaris [14]", "result": 42, "unit": "%"}]}
{"smiles": "Nc1nc(=O)[nH]cc1F", "note": "[FLUCYTOSINE]", "values": [{"measurement": "inhibition at 5 µg/mL", "setting": "Balamuthia mandrillaris [6]", "result": 20, "unit": "%"}, {"measurement": "inhibition at 5 µg/mL", "setting": "Balamuthia mandrillaris [7]", "result": 43, "unit": "%"}, {"measurement": "inhibition at 10 µg/mL", "setting": "Balamuthia mandrillaris [8]", "result": 61, "unit": "%"}, {"measurement": "inhibition at 10 µg/mL", "setting": "Balamuthia mandrillaris [9]", "result": 56, "unit": "%"}]}
